Assay results collected from several papers.
Protocols differ between the studies behind these lines. Converted amounts (≈) assume the structure as drawn.

| Structure (SMILES) | target or system | test | system | setting | endpoint | value |
| --- | --- | --- | --- | --- | --- | --- |
| C=CCO/N=c1\cc2n(-c3ccc(Cl)cc3)c3ccccc3nc-2cc1Nc1ccc(Cl)cc1 | Mycobacteroides abscessus | microbial growth | – | clinical isolate | MIC | > 30 µM |
| CN(C)c1cc(NC(=O)CCc2ccccc2)c(O)c2c1C[C@H]1C[C@H]3[C@H](N(C)C)C(O)=C(C(N)=O)C(=O)[C@@]3(O)C(O)=C1C2=O | Mycobacteroides abscessus | microbial growth, resazurin | ATCC19977 | – | IC50 | 8.87 µg/mL |
| O=C(NO)c1ccc(CNc2nc3cccc(-c4ccc5c(c4)OCO5)n3n2)cc1 | DU-145 | cell growth or viability, SRB | – | – | GI50 | 0.47 µM |
| C=C(F)C(=O)N1CCN(c2nc(OC[C@@H]3CCCN3C)nc3c2CCN(c2cccc4cccc(Cl)c24)C3)C[C@@H]1CC#N | MIA PaCa-2 | cell growth or viability, ATP luminescence | – | 3D culture | IC50 | 0.00251 µM |
| O=C(C#Cc1ccc(F)c(F)c1)c1ccccc1 | Pseudomonas aeruginosa | microbial growth, absorbance | – | 10 µM, 24 h | activity vs control | 94% |
| C[C@H](NC(=O)CO/N=c1\cc2n(-c3ccc(Cl)cc3)c3ccccc3nc-2cc1Nc1ccc(Cl)cc1)C(=O)OC(C)(C)C | Mycobacteroides abscessus | microbial growth | – | clinical isolate | MIC | > 30 µM |
| CN(C)c1cc(NC(=O)Cc2cscn2)c(O)c2c1C[C@H]1C[C@H]3[C@H](N(C)C)C(O)=C(C(N)=O)C(=O)[C@@]3(O)C(O)=C1C2=O | Mycobacteroides abscessus | microbial growth, resazurin | ATCC19977 | – | IC50 | 0.23 µg/mL |
| OC(C#Cc1ccc(F)c(F)c1)c1ccccc1 (stereo not shown) | Pseudomonas aeruginosa | microbial growth, absorbance | – | 100 µM, 24 h | activity vs control | 97% |
| O=C1CC[C@H](N2Cc3cc(N4CCN(CC5CCN(c6ccc([C@@H]7c8ccc(O)cc8CC[C@@H]7c7ccccc7)cc6)CC5)CC4)ccc3C2=O)C(=O)N1 | T47D | cell growth or viability, ATP luminescence | – | 5 days | GI50 | 0.0045 µM |
| CN(C)c1cc(NC(=O)CNC(C)(C)C)c(O)c2c1C[C@H]1C[C@H]3[C@H](N(C)C)C(O)=C(C(N)=O)C(=O)[C@@]3(O)C(O)=C1C2=O | Mycobacteroides abscessus | microbial growth, resazurin | ATCC19977 | – | IC50 | 0.28 µg/mL |
| OC(C#Cc1ccc(F)c(F)c1)c1cccc(Cl)c1 (stereo not shown) | Pseudomonas aeruginosa | microbial growth, absorbance | – | 10 µM, 24 h | activity vs control | 96% |
| CN(C)c1cc(NC(=O)CCc2cccnc2)c(O)c2c1C[C@H]1C[C@H]3[C@H](N(C)C)C(O)=C(C(N)=O)C(=O)[C@@]3(O)C(O)=C1C2=O | Mycobacteroides abscessus | microbial growth, resazurin | ATCC19977 | – | IC50 | 5.63 µg/mL |
| COc1ccc(C(=O)C#Cc2ccc(O)c(OC)c2)cc1 | Pseudomonas aeruginosa | microbial growth, absorbance | – | 10 µM, 24 h | activity vs control | 95% |
| CC(C)/N=c1\cc2n(-c3ccc(Cl)cc3)c3ccccc3nc-2cc1Nc1ccc(Cl)cc1 | Mycobacteroides abscessus | microbial growth | – | clinical isolate | MIC | 3.75 µM (≈ 1.78 µg/mL) |
| COc1cc(C#CC(=O)c2cccc(Cl)c2)ccc1O | Pseudomonas aeruginosa | microbial growth, absorbance | – | 10 µM, 24 h | activity vs control | 102% |
| CN(C)c1cc(NC(=O)Cc2ccncn2)c(O)c2c1C[C@H]1C[C@H]3[C@H](N(C)C)C(O)=C(C(N)=O)C(=O)[C@@]3(O)C(O)=C1C2=O | Mycobacteroides abscessus | microbial growth, resazurin | ATCC19977 | – | IC50 | 0.59 µg/mL |
| C=CC(=O)NC1CCN(c2ncc3ncnc(Nc4ccc(Oc5ccc6c(c5)ncn6C)c(C)c4)c3n2)CC1 | SW837 | cell growth or viability | – | – | EC50 | 21500 µM |
| COc1cc(C#CC(=O)c2ccccc2OC)ccc1O | Pseudomonas aeruginosa | microbial growth, absorbance | – | 10 µM, 24 h | activity vs control | 91% |
| CN(C)c1cc(NC(=O)Cc2ccncc2)c(O)c2c1C[C@H]1C[C@H]3[C@H](N(C)C)C(O)=C(C(N)=O)C(=O)[C@@]3(O)C(O)=C1C2=O | Mycobacteroides abscessus | microbial growth, resazurin | ATCC19977 | – | IC50 | 0.57 µg/mL |
| CCOC(=O)CNC(=O)CO/N=c1\cc2n(-c3ccc(Cl)cc3)c3ccccc3nc-2cc1Nc1ccc(Cl)cc1 | Mycobacteroides abscessus | microbial growth | – | clinical isolate | MIC | > 30 µM |
| CN(C)c1cc(CNCC(C)(C)C)c(O)c2c1C[C@H]1C[C@H]3[C@H](N(C)C)C(O)=C(C(N)=O)C(=O)[C@@]3(O)C(O)=C1C2=O | Mycobacteroides abscessus | microbial growth, resazurin | ATCC19977 | – | IC50 | < 1 µg/mL |
| O=C(O)CO/N=c1\cc2n(-c3ccc(Cl)cc3)c3ccccc3nc-2cc1Nc1ccc(Cl)cc1 | Mycobacteroides abscessus | microbial growth | – | clinical isolate | MIC | > 30 µM |
